We go through one molecule from paper PMC10786240 (Antiviral research, 2019).

One assay deals with HeLa cells. The assay is described as follows: 48 h cytotoxicity assay. The assay is classed as cell-based. The settings on record: 48 h; compound at 10,000 nM with OSW-1.
The target of a further assay is T1, human OSBP (Homo sapiens, UniProt P22059).
T1 sequence (P22059 1-807): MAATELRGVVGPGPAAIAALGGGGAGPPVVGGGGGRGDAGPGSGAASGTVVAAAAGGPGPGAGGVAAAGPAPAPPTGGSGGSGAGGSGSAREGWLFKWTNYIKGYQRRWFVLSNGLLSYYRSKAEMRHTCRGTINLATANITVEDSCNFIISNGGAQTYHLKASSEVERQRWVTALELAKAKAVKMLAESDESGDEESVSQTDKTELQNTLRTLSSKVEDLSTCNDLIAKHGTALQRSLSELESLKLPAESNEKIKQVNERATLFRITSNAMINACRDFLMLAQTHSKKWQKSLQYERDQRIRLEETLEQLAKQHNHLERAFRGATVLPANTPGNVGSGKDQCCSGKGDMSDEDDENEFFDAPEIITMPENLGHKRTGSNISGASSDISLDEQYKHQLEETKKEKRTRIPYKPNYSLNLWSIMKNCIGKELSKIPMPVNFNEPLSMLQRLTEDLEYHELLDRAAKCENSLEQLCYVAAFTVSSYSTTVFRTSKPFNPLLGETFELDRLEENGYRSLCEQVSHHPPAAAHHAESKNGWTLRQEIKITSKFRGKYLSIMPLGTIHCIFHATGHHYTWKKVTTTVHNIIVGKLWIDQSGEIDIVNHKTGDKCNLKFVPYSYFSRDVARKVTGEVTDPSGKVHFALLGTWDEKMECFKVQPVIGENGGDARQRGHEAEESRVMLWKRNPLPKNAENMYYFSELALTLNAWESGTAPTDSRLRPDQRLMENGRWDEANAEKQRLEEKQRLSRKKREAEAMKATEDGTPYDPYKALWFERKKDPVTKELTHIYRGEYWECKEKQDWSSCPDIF
The assay is described as follows: 96-well [3H]-25-OHC competitive binding assay, OSBP. To be noted: compound at 10,000 nM; 20 nM 3H-25-OHC.

The target of the next assay is T2, human ORP4 (Homo sapiens, UniProt Q969R2).
T2 sequence (Q969R2 1-916): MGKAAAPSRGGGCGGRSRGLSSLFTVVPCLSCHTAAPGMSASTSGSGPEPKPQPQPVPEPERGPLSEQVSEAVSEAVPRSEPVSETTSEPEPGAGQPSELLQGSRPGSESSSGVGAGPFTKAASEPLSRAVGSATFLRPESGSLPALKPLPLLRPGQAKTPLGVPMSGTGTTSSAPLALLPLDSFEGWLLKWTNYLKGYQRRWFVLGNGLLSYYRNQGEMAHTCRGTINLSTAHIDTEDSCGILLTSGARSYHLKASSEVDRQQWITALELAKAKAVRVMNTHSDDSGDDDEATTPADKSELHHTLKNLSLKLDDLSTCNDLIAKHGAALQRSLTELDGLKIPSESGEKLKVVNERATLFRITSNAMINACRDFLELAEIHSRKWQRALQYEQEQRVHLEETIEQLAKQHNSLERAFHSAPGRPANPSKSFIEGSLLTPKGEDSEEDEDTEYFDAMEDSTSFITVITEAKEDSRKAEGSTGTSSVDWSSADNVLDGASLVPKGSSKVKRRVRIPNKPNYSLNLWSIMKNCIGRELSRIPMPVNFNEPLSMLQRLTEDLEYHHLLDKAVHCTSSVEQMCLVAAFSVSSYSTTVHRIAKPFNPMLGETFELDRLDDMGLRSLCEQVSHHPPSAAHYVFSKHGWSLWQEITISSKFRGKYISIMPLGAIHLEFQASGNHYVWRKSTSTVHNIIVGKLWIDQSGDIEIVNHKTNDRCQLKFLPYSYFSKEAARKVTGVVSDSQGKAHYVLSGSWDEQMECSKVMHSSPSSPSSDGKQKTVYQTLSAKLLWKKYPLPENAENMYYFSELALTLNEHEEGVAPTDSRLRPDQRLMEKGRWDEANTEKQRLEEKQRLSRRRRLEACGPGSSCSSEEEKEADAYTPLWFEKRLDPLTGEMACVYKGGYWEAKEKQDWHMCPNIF
The assay is described as follows: 96-well [3H]-25-OHC competitive binding assay, ORP4. The settings on record: compound at 10,000 nM; 20 nM 3H-25-OHC. A digest of the protocol:
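Inhibition of 20 nM [3H]-25-OHC binding to human ORP4 overexpressed in […] cell lysate, run in 96-well competitive format; […].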

The test system of assay [1] is N-terminal OSBP FFAT domain with VAP-A. To be noted: BiMC assay; cited from earlier work.
In assay [2] the test system is OSBP localization in HCT-116 cells. Put plainly: immunofluorescence imaging of endogenous OSBP localization. The assay is classed as cell-based.
The subject of a further assay is OSBP. To be noted: in vitro; cited from earlier work.
For assay [3], the system named is OSBP levels in HCT-116 and HEK293 cells. Put plainly: OSBP expression in cells upon 24 h compound treatment. The format is cell-based, human. A digest of the protocol:
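HCT-116 (McCoy's 5A, 10% serum, 1% penicillin-streptomycin) or HEK293 cells seeded 5×10^5 per well, 20 h at 37 °C. Compound diluted from stock in complete medium, alone or with 1 nM OSW-1 co-treatment, for 24 h; DMSO vehicle control. Lysates immunoblotted for OSBP (A-5 antibody), β-actin as loading reference. Bands averaged over independent experiments.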

A further assay concerns HCT-116 cells. The assay is described as follows: Trypan Blue cell viability assay. The assay is classed as cell-based. The settings on record: 24 h, OSW-1 1 nM, ITZ, THEV, TTP 10,000 nM, each alone.
A further assay has as its system immortalized cell lines. Put plainly: 48 h assay for cell metabolic activity. The assay is classed as cell-based. The settings on record: at <10,000 nM concentrations, Fig. 4B, Supp. Fig. 1.

For `C[C@@H](NC(=O)c1cccc(-c2cnc(-c3cc4ccccc4cn3)[nH]2)c1)c1ccc(F)cc1` [TTP], the “effect of co-administration on antiproliferative OSW-1 activity, HeLa” value in the assay with HeLa cells was “does not significantly affect the antiproliferative OSW-1 activity”. For the same molecule, the “inhibition of 25-OHC binding to OSBP” value at human OSBP was “no 25-OHC inhibition binding”. Further, the “inhibition of 25-OHC binding to ORP4” value on human ORP4 is given as “no 25-OHC inhibition binding”. In addition, the “inhibition of OSBP FFAT domain interaction with VAP-A” value in assay [1] is “Neither ITZ (3) or TTP (5) substantially inhibited”. Besides, in assay [2] (24 h, 10,000 nM compound with 1 nM OSW-1), the “OSBP cellular localization on co-administration with OSW-1” value is “low expression of OSBP with a pattern not consistent with the OSW-1 alone or TTP alone treatment”. In addition, in assay [2] (24 h, OSW-1 1 nM, 25-OHC, ITZ, TTP, THEV 10,000 nM, Golgi marker TGN46), the OSBP cellular localization entry was “induces a tight colocalization of OSBP with the Golgi marker with a perinuclear pattern close to the vehicle (DMSO) treated cell”. Further, the “inhibition of OSBP cholesterol transport between vesicles” value in the assay with OSBP was “shown to inhibit the ability of OSBP to transport cholesterol between vesicles”. In addition, the “effect of co-administration on OSW-1-induced reduction of OSBP levels” value in assay [3] (10,000 nM compound with 1 nM OSW-1, HEK293 and HCT116) is reported as “has no effect on OSBP levels”. Besides, in assay [3] (OSW-1 1 nM, Taxol 10 nM, ITZ, THEV, TTP 10,000 nM, HEK293 and HCT-116), the “effect on OSBP cellular levels” value is “do not reduce OSBP levels”. In addition, the “effect on cell population (cell counting after Trypan blue staining)” value in the assay with HCT-116 cells is listed as “does not affect the cell population”. Moreover, the antiproliferative activity entry in the assay on immortalized cell lines is on record as “no antiproliferative activity”.
